Assay results as given in ChEMBL document CHEMBL2384977, “Synthesis and biological evaluation of novel styryl benzimidazole derivatives as probes for imaging of neurofibrillary tangles in Alzheimer's disease” (Bioorg Med Chem, 2013).

Key:
Brain [1] = test: Ratio of drug level in mouse brain measured at 2.5 mins to drug level in mouse brain measured at 20 mins; assay type: ADME, tissue-based; conditions: in vivo
Heart [2] = test: Biodistribution in ddY mouse heart at 13.2 to 20.6 kBq, iv measured at 60 mins by gamma counting analysis; assay type: ADME, organism-based; conditions: in vivo, 1 h
Method in brief: (§1)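 Male ddY mice, 5 weeks old, received the 125I-labelled tracer (13.2–20.6 kBq) intravenously in the tail vein, in 100 µL saline containing ethanol. Animals were sacrificed at 2, 10, 30 and 60 min. Tissue radioactivity is expressed as %ID/g, mean (SD) of 5 animals.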

Brain [3] = test: Ratio of drug level in ddY mouse brain at 13.2 to 20.6 kBq, iv measured at 2 mins to drug level in ddY mouse brain at 13.2 to 20.6 kBq, iv measured at 60 mins; assay type: ADME, organism-based; conditions: in vivo
Method in brief: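 Tail-vein injection of the 125I tracer (13.2–20.6 kBq, saline with ethanol) into male 5-week-old ddY mice. The ratio is brain uptake (%ID/g) at 2 min divided by brain uptake at 60 min, from groups of 5 animals.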

Blood [4] = test: Biodistribution in ddY mouse blood at 13.2 to 20.6 kBq, iv measured at 2 mins by gamma counting analysis; assay type: ADME, organism-based; conditions: in vivo; method in brief: as §1
Heart [5] = test: Biodistribution in ddY mouse heart at 13.2 to 20.6 kBq, iv measured at 10 mins by gamma counting analysis; assay type: ADME, organism-based; conditions: in vivo; method in brief: as §1
Intestine [6] = test: Biodistribution in ddY mouse intestine at 13.2 to 20.6 kBq, iv measured at 10 mins by gamma counting analysis; assay type: ADME, organism-based; conditions: in vivo; method in brief: as §1
Lung [7] = test: Biodistribution in ddY mouse lung at 13.2 to 20.6 kBq, iv measured at 2 mins by gamma counting analysis; assay type: ADME, organism-based; conditions: in vivo; method in brief: as §1
Lung [8] = test: Biodistribution in ddY mouse lung at 13.2 to 20.6 kBq, iv measured at 60 mins by gamma counting analysis; assay type: ADME, organism-based; conditions: in vivo, 1 h; method in brief: as §1
Intestine [9] = test: Biodistribution in ddY mouse intestine at 13.2 to 20.6 kBq, iv measured at 2 mins by gamma counting analysis; assay type: ADME, organism-based; conditions: in vivo; method in brief: as §1
Brain [10] = test: Biodistribution in ddY mouse brain at 13.2 to 20.6 kBq, iv measured at 60 mins by gamma counting analysis; assay type: ADME, organism-based; conditions: in vivo, 1 h; method in brief: as §1
Stomach [11] = test: Biodistribution in ddY mouse stomach at 13.2 to 20.6 kBq, iv measured per organ at 60 mins by gamma counting analysis; assay type: ADME, organism-based; conditions: in vivo, 1 h
Method in brief: (§2)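 Male ddY mice, 5 weeks old, were injected in the tail vein with the 125I tracer (13.2–20.6 kBq) in 100 µL saline containing ethanol. Sacrifice at 2, 10, 30 and 60 min. Stomach radioactivity is expressed as %ID per whole organ, mean (SD) of 5 animals.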

Blood [12] = test: Biodistribution in ddY mouse blood at 13.2 to 20.6 kBq, iv measured at 30 mins by gamma counting analysis; assay type: ADME, organism-based; conditions: in vivo, 0.5 h; method in brief: as §1
Brain [13] = test: Drug uptake in human brain at 92.5 kBq after 1 hr by autoradiographic analysis; assay type: ADME, tissue-based
Stomach [14] = test: Biodistribution in ddY mouse stomach at 13.2 to 20.6 kBq, iv measured per organ at 30 mins by gamma counting analysis; assay type: ADME, organism-based; conditions: in vivo, 0.5 h; method in brief: as §2
[15] = 1-Octanol-PBS buffer partition coefficient, log P of the compound at 0.37 MBq after 2 mins by gamma counting analysis; assay type: physicochemical
Kidney [16] = test: Biodistribution in ddY mouse kidney at 13.2 to 20.6 kBq, iv measured at 10 mins by gamma counting analysis; assay type: ADME, organism-based; conditions: in vivo; method in brief: as §1
Blood [17] = test: Biodistribution in ddY mouse blood at 13.2 to 20.6 kBq, iv measured at 60 mins by gamma counting analysis; assay type: ADME, organism-based; conditions: in vivo, 1 h; method in brief: as §1
Liver [18] = test: Biodistribution in ddY mouse liver at 13.2 to 20.6 kBq, iv measured at 2 mins by gamma counting analysis; assay type: ADME, organism-based; conditions: in vivo; method in brief: as §1
Brain [19] = test: Biodistribution in ddY mouse brain at 13.2 to 20.6 kBq, iv measured at 2 mins by gamma counting analysis; assay type: ADME, organism-based; conditions: in vivo; method in brief: as §1
Spleen [20] = test: Biodistribution in ddY mouse spleen at 13.2 to 20.6 kBq, iv measured at 10 mins by gamma counting analysis; assay type: ADME, organism-based; conditions: in vivo; method in brief: as §1
Brain [21] = test: Drug uptake in white matter of alzheimer disease patient brain at 92.5 kBq after 1 hr by autoradiographic analysis; assay type: ADME, tissue-based; conditions: human, in vitro
Method in brief: (§3)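 Postmortem AD brain (person), 6 µm paraffin sections, deparaffinized in xylene and a graded ethanol series. Sections were incubated with the 125I tracer (92.5 kBq/100 µL) for 1 h at room temperature, then dipped in 50% EtOH for 2 h and rinsed in water. Imaging plates were exposed overnight. Adjacent sections were immunostained with AT8 (phospho-tau) and BC05 (Abeta1-42).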

Intestine [22] = test: Biodistribution in ddY mouse intestine at 13.2 to 20.6 kBq, iv measured at 30 mins by gamma counting analysis; assay type: ADME, organism-based; conditions: in vivo, 0.5 h; method in brief: as §1
Heart [23] = test: Biodistribution in ddY mouse heart at 13.2 to 20.6 kBq, iv measured at 2 mins by gamma counting analysis; assay type: ADME, organism-based; conditions: in vivo; method in brief: as §1
Stomach [24] = test: Biodistribution in ddY mouse stomach at 13.2 to 20.6 kBq, iv measured per organ at 10 mins by gamma counting analysis; assay type: ADME, organism-based; conditions: in vivo; method in brief: as §2
Spleen [25] = test: Biodistribution in ddY mouse spleen at 13.2 to 20.6 kBq, iv measured at 2 mins by gamma counting analysis; assay type: ADME, organism-based; conditions: in vivo; method in brief: as §1
Spleen [26] = test: Biodistribution in ddY mouse spleen at 13.2 to 20.6 kBq, iv measured at 60 mins by gamma counting analysis; assay type: ADME, organism-based; conditions: in vivo, 1 h; method in brief: as §1
Kidney [27] = test: Biodistribution in ddY mouse kidney at 13.2 to 20.6 kBq, iv measured at 30 mins by gamma counting analysis; assay type: ADME, organism-based; conditions: in vivo, 0.5 h; method in brief: as §1
Liver [28] = test: Biodistribution in ddY mouse liver at 13.2 to 20.6 kBq, iv measured at 60 mins by gamma counting analysis; assay type: ADME, organism-based; conditions: in vivo, 1 h; method in brief: as §1
Intestine [29] = test: Biodistribution in ddY mouse intestine at 13.2 to 20.6 kBq, iv measured at 60 mins by gamma counting analysis; assay type: ADME, organism-based; conditions: in vivo, 1 h; method in brief: as §1
Blood [30] = test: Biodistribution in ddY mouse blood at 13.2 to 20.6 kBq, iv measured at 10 mins by gamma counting analysis; assay type: ADME, organism-based; conditions: in vivo; method in brief: as §1
Pancreas [31] = test: Biodistribution in ddY mouse pancreas at 13.2 to 20.6 kBq, iv measured at 30 mins by gamma counting analysis; assay type: ADME, organism-based; conditions: in vivo, 0.5 h; method in brief: as §1
Lung [32] = test: Biodistribution in ddY mouse lung at 13.2 to 20.6 kBq, iv measured at 10 mins by gamma counting analysis; assay type: ADME, organism-based; conditions: in vivo; method in brief: as §1
Liver [33] = test: Biodistribution in ddY mouse liver at 13.2 to 20.6 kBq, iv measured at 10 mins by gamma counting analysis; assay type: ADME, organism-based; conditions: in vivo; method in brief: as §1
Pancreas [34] = test: Biodistribution in ddY mouse pancreas at 13.2 to 20.6 kBq, iv measured at 60 mins by gamma counting analysis; assay type: ADME, organism-based; conditions: in vivo, 1 h; method in brief: as §1
Brain [35] = test: Drug uptake in gray matter of alzheimer disease patient brain at 92.5 kBq after 1 hr by autoradiographic analysis; assay type: ADME, tissue-based; conditions: human, in vitro; method in brief: as §3
Pancreas [36] = test: Biodistribution in ddY mouse pancreas at 13.2 to 20.6 kBq, iv measured at 2 mins by gamma counting analysis; assay type: ADME, organism-based; conditions: in vivo; method in brief: as §1
Stomach [37] = test: Biodistribution in ddY mouse stomach at 13.2 to 20.6 kBq, iv measured per organ at 2 mins by gamma counting analysis; assay type: ADME, organism-based; conditions: in vivo; method in brief: as §2
Spleen [38] = test: Biodistribution in ddY mouse spleen at 13.2 to 20.6 kBq, iv measured at 30 mins by gamma counting analysis; assay type: ADME, organism-based; conditions: in vivo, 0.5 h; method in brief: as §1
Brain [39] = test: Biodistribution in ddY mouse brain at 13.2 to 20.6 kBq, iv measured at 10 mins by gamma counting analysis; assay type: ADME, organism-based; conditions: in vivo; method in brief: as §1
Pancreas [40] = test: Biodistribution in ddY mouse pancreas at 13.2 to 20.6 kBq, iv measured at 10 mins by gamma counting analysis; assay type: ADME, organism-based; conditions: in vivo; method in brief: as §1
Brain [41] = test: Biodistribution in ddY mouse brain at 13.2 to 20.6 kBq, iv measured at 30 mins by gamma counting analysis; assay type: ADME, organism-based; conditions: in vivo, 0.5 h; method in brief: as §1
Liver [42] = test: Biodistribution in ddY mouse liver at 13.2 to 20.6 kBq, iv measured at 30 mins by gamma counting analysis; assay type: ADME, organism-based; conditions: in vivo, 0.5 h; method in brief: as §1
Kidney [43] = test: Biodistribution in ddY mouse kidney at 13.2 to 20.6 kBq, iv measured at 2 mins by gamma counting analysis; assay type: ADME, organism-based; conditions: in vivo; method in brief: as §1
Kidney [44] = test: Biodistribution in ddY mouse kidney at 13.2 to 20.6 kBq, iv measured at 60 mins by gamma counting analysis; assay type: ADME, organism-based; conditions: in vivo, 1 h; method in brief: as §1
Lung [45] = test: Biodistribution in ddY mouse lung at 13.2 to 20.6 kBq, iv measured at 30 mins by gamma counting analysis; assay type: ADME, organism-based; conditions: in vivo, 0.5 h; method in brief: as §1
Heart [46] = test: Biodistribution in ddY mouse heart at 13.2 to 20.6 kBq, iv measured at 30 mins by gamma counting analysis; assay type: ADME, organism-based; conditions: in vivo, 0.5 h; method in brief: as §1
Brain [47] = test: Ratio of drug level in ICR mouse brain at 0.68 to 1.32 MBq, iv measured at 2 mins to drug level in ICR mouse brain at 0.68 to 1.32 MBq, iv measured at 60 mins; assay type: ADME, organism-based; conditions: in vivo

[18F]CCC1CCN(c2ccn3c(n2)nc2ccccc23)CC1
Ratio (Brain [1]): 2.92

CN(C)c1ccc(/C=C/c2nc3ccc([125I])cc3[nH]2)cc1
Drug uptake (Heart [2]): 1.12 % ID/g
Ratio (Brain [3]): 9.94
Drug uptake (Blood [4]): 3.83 % ID/g
Drug uptake (Heart [5]): 3.46 % ID/g
Drug uptake (Intestine [6]): 9.22 % ID/g
Drug uptake (Lung [7]): 7.39 % ID/g
Drug uptake (Lung [8]): 1.39 % ID/g
Drug uptake (Intestine [9]): 3.11 % ID/g
Drug uptake (Brain [10]): 0.33 % ID/g
Drug uptake (Stomach [11]): 3.56 %ID
Drug uptake (Blood [12]): 1.88 % ID/g
Drug uptake (Brain [13]): Not Active
Drug uptake (Stomach [14]): 3.83 %ID
logP at 2 min [15]: 2.23
Drug uptake (Kidney [16]): 7.28 % ID/g
Drug uptake (Blood [17]): 1.28 % ID/g
Drug uptake (Liver [18]): 17.4 % ID/g
Drug uptake (Brain [19]): 3.28 % ID/g
Drug uptake (Spleen [20]): 3.69 % ID/g
Drug uptake (Brain [21]): Not Active
Drug uptake (Intestine [22]): 18.2 % ID/g
Drug uptake (Heart [23]): 8.56 % ID/g
Drug uptake (Stomach [24]): 2.82 %ID
Drug uptake (Spleen [25]): 3.48 % ID/g
Drug uptake (Spleen [26]): 1.42 % ID/g
Drug uptake (Kidney [27]): 4.32 % ID/g
Drug uptake (Liver [28]): 10.1 % ID/g
Drug uptake (Intestine [29]): 26.5 % ID/g
Drug uptake (Blood [30]): 3.24 % ID/g
Drug uptake (Pancreas [31]): 1.67 % ID/g
Drug uptake (Lung [32]): 3.98 % ID/g
Drug uptake (Liver [33]): 19.2 % ID/g
Drug uptake (Pancreas [34]): 0.89 % ID/g
Drug uptake (Brain [35]): Active
Drug uptake (Pancreas [36]): 5.4 % ID/g
Drug uptake (Stomach [37]): 1.67 %ID
Drug uptake (Spleen [38]): 2.66 % ID/g
Drug uptake (Brain [39]): 1.61 % ID/g
Drug uptake (Pancreas [40]): 3.31 % ID/g
Drug uptake (Brain [41]): 0.68 % ID/g
Drug uptake (Liver [42]): 14.9 % ID/g
Drug uptake (Kidney [43]): 11.7 % ID/g
Drug uptake (Kidney [44]): 2.26 % ID/g
Drug uptake (Lung [45]): 2.2 % ID/g
Drug uptake (Heart [46]): 2 % ID/g

Nc1ccc(-c2ccc3cc(OCC[18F])ccc3n2)cc1
Ratio (Brain [47]): 1.83
